Read-outs that look alike come from different tables or passages of the source.
Columns and labels:
[1] = rats; cited from earlier work
OATP2B1 = molecular target: T1, OATP2B1 (Homo sapiens, UniProt O94956); test: OATP2B1 inhibition assay; format: cell-based
T1 sequence (O94956 1-709): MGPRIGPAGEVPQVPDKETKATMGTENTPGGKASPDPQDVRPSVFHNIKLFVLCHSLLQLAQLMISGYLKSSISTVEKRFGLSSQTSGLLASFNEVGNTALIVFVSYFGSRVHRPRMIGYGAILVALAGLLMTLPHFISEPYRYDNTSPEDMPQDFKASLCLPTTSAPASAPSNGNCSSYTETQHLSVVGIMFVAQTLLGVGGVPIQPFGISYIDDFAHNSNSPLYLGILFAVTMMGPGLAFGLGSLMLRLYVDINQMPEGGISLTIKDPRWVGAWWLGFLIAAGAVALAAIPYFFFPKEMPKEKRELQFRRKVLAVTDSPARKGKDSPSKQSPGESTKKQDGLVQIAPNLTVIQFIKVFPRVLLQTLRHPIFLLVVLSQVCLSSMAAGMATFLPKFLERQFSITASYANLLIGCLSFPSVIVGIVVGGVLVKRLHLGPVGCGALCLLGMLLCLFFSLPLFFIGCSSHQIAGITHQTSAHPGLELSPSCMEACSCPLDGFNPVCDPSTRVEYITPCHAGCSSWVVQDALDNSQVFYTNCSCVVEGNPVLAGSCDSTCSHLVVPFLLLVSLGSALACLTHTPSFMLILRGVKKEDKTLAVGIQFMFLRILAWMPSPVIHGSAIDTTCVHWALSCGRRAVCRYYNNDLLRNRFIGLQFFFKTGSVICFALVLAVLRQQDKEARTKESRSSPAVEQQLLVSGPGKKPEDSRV
How it was run: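 HEK293 cells with tetracycline-inducible OATP2B1, grown in DMEM/Ham's F12/10% FCS and induced with 1 µg/ml tetracycline 72 h before assay. Substrate 1 µM DBF ± test compound (0.1–100 µM, in PBS/2% FCS), 10 min at 37 °C. After washing, median intracellular fluorescence read by flow cytometry. Normalised to non-induced cells. 8 replicates/concentration, 3–5 experiments. IC50 from four-parameter fit. Naringin control inhibitor.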

OATP1B3 [2] = molecular target: T2, OATP1B3 (Homo sapiens, UniProt Q9NPD5); test: OATP1B3 inhibition assay; format: cell-based
T2 sequence (Q9NPD5 1-702): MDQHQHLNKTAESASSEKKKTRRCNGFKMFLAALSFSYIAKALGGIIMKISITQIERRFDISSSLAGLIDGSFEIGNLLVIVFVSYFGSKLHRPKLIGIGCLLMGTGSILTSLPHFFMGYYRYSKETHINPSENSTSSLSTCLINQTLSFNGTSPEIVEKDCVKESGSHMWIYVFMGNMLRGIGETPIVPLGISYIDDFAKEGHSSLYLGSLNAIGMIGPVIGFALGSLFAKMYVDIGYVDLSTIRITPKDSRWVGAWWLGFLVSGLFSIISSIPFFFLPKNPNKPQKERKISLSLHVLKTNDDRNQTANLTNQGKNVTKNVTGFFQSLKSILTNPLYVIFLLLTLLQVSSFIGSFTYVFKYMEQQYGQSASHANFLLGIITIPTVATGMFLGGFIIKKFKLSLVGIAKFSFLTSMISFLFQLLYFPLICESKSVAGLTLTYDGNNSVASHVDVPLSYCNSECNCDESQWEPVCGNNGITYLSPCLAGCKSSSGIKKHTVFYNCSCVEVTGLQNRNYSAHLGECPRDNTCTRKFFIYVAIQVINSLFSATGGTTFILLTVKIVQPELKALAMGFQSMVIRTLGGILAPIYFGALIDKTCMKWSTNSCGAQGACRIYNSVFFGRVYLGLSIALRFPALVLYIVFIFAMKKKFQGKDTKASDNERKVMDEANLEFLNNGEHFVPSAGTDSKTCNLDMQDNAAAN

OATP1B1 [3] = molecular target: T3, OATP1B1 (Homo sapiens, UniProt Q9Y6L6); test: OATP1B1 inhibition assay; format: cell-based
T3 sequence (Q9Y6L6 1-691): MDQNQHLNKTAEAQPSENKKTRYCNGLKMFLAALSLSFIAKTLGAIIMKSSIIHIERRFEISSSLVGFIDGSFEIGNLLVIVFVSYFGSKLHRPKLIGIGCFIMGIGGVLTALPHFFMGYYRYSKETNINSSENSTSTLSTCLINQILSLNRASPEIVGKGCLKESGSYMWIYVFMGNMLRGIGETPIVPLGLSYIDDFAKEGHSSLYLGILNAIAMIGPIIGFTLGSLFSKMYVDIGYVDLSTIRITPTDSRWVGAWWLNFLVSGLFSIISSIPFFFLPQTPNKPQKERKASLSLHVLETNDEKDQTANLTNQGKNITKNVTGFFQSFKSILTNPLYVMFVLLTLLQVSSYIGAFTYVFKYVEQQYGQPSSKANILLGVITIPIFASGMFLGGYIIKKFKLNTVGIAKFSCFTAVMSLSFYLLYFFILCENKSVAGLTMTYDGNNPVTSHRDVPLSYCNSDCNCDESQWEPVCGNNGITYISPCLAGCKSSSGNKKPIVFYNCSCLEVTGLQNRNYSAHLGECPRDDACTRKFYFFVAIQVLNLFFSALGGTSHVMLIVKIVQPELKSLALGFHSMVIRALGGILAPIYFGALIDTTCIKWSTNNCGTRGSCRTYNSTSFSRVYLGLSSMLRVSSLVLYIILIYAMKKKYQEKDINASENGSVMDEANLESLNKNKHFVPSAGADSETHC
How it was run: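 Stably transfected OATP1B1- or OATP1B3-HEK293 cells and empty-vector HEK293 control, grown in DMEM/10% FCS with G418. Cells exposed 10 min at 37 °C to 2.5 µM 8-FcA ± test compound (0.1–100 µM, in PBS/2% FCS). After washing, median intracellular fluorescence read by flow cytometry (30,000 cells, viable gate). With/without-inhibitor ratio normalised to control line. 8 replicates/concentration, 3–5 experiments. Four-parameter fit gives IC50. Rifampicin control.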

OATP1B3 [4] = molecular target: T2, OATP1B3; details: read-out: OATP1B3 IC50; control inhibitor; 8-FcA uptake; cited from earlier work
OATP1B1 [5] = molecular target: T3, OATP1B1; details: read-out: OATP1B1 IC50; control inhibitor; 8-FcA uptake; cited from earlier work

IC50 (OATP2B1) | IC50 (OATP1B3 [2]) | IC50 (OATP1B1 [3]) | potency for OATP1B3 relative to rifampicin (OATP1B3 [2]; comparison of IC50 values) | Structure (SMILES) | bioavailability [1] | IC50 (OATP1B3 [4]) | IC50 (OATP1B1 [5])
1.6 ± 0.8 µM | 5.6 ± 1 µM | 4.8 ± 1.7 µM | – | COc1ccc(-c2cc(=O)c3c(OC)c(OC)c(OC)c(OC)c3o2)cc1 [Tangeretin, tangeretin] | 27% | – | –
– | – | – | – | CO[C@H]1/C=C/O[C@@]2(C)Oc3c(C)c(O)c4c(O)c(c(/C=N/N5CCN(C)CC5)c(O)c4c3C2=O)NC(=O)/C(C)=C\C=C\[C@H](C)[C@H](O)[C@@H](C)[C@@H](O)[C@@H](C)[C@H](OC(C)=O)[C@@H]1C [Rifampicin, rifampicin] | – | ~2 µM | ~2 µM
5.4 ± 0.6 µM | 21.1 ± 3.4 µM | 8 ± 2.6 µM | about ten times lower | COc1ccc(-c2cc(=O)c3c(OC)c(OC)c(OC)cc3o2)cc1OC [Sinensetin, sinensetin] | – | – | –
14.2 ± 3.5 µM | > 100 µM | > 100 µM | – | C[C@@H]1O[C@@H](OC[C@H]2O[C@@H](Oc3cc(O)c4c(c3)O[C@H](c3ccc(O)cc3)CC4=O)[C@H](O)[C@@H](O)[C@@H]2O)[C@H](O)[C@H](O)[C@H]1O [Narirutin, narirutin] | – | – | –
6.9 ± 1.4 µM | > 100 µM | > 100 µM | – | C[C@@H]1O[C@@H](O[C@H]2[C@H](Oc3cc(O)c4c(c3)O[C@H](c3ccc(O)cc3)CC4=O)O[C@H](CO)[C@@H](O)[C@@H]2O)[C@H](O)[C@H](O)[C@H]1O [Naringin, naringin, reference compound] | – | – | –
1.6 ± 0.4 µM | 6.6 ± 0.4 µM | 2.1 ± 0.7 µM | – | COc1ccc(-c2cc(=O)c3c(OC)c(OC)c(OC)c(OC)c3o2)cc1OC [Nobiletin, nobiletin] | 36% | – | –
